# NR2E3 ag-1: NR2E3 (human) agonism; Q9Y5X4; AID 2300; inhibition of corepressor binding, % at 4.78 µM; hit rate 0.12% among 320,000; GST-NR2E3/biotin-RetCOR TR-FRET, 1536-well;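 active = percent inhibition above the cutoff of mean plus 3 SD of all tested compounds, set per screening campaign, cut at about 20% in these data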;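 note: 0% = DMSO wells and 100% = biotin wells as full block of FRET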
# Target sequence (Q9Y5X4 whole entry, looked up): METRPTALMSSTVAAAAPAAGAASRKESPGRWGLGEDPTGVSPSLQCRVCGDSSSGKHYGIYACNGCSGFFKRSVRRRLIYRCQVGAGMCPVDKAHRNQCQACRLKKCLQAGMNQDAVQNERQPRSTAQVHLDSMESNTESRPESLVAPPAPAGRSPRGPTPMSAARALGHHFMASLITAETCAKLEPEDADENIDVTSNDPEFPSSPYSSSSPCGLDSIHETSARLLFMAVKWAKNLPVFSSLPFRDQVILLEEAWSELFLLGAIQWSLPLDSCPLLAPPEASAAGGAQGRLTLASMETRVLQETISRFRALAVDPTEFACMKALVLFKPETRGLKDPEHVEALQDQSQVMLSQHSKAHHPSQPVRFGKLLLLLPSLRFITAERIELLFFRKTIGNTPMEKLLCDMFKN
#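 Material: NR2E3–RetCOR corepressor complex / Incubation: Compound–protein incubation for 5 h at 4 °C / Dosing: compound at 4.8 µM, single dose / Detection: time-resolved FRET / Benchmarks: high control biotin, low control 0.6% DMSO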
# Jurkat NFkB inh: lowers PMA/ionomycin-induced NF-kB signal in Jurkat cells | PMA/ionomycin-induced NF-kB luciferase reporter, luminescence | inhibition, % at 4 µM | hit rate 0.53% among 330,000 | AID 435003; in the data active = inhibition above about 50%
# 697 NFkB inh: lowers PMA/ionomycin-induced NF-kB signal in 697 B cells; 697 B-cell NF-kB luciferase reporter, 16 h; inhibition, % at 4 µM; hit rate 0.33% among 330,000; AID 435022; in the data active = inhibition above about 35%
# Gli-Sufu block: blocks Gli-Sufu signaling in a luciferase reporter; Sufu-KO-LIGHT fibroblasts, Gli luciferase reporter luminescence; inhibition, % at 5 µM; hit rate 0.74% among 340,000;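 active = inhibition above about 55%, limit read from the data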;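 note: 0% = DMSO-treated cells and 100% = wells with medium but no cells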
# NR2E3 ag-2: agonists of human NR2E3 nuclear receptor | inhibition of corepressor binding, % at 3.98 µM | CHO-S Gal4-NCOR/VP16-NR2E3 two-hybrid, luciferase | Q9Y5X4 | hit rate 0.35% among 360,000;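 active = inhibition above the mean of all tested compounds plus 3 SD, cut at about 70% in these data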;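 note: 0% = DMSO with NR2E3 transfected cells and 100% = cells lacking NR2E3 construct; higher means lower luciferase signal from less NR2E3 corepressor binding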
# GalR3 antagonist: blocks the human galanin receptor 3 | inhibition, % at 3 µM | O60755 | hit rate 0.44% among 360,000 | HEK293 GalR3-CNG cAMP membrane potential fluorescence; galR3 body fused to GalR1 C-terminus;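 active = inhibition above the screen-wide average plus 3 SD, cut at about 13% in these data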;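 note: forskolin and galanin both at EC90 stimulate the cells; cAMP rise reported by CNG channel membrane potential dye signal; 0% = forskolin plus galanin with DMSO and 100% = forskolin alone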
# NR2E3 agonist cf: NR2E3 (human) agonism, confirmation | shares compounds with NR2E3 ag-1 | activation (reported as inhibition), % at 3.98 µM | hit rate 39% among 360 | cell-free NR2E3 corepressor release, TR-FRET, 5 h; in the data active = activation above about 20%
# PPARg-NCOR2 ag: releases PPARgamma from NCOR2 in NR2E3 counter-screen; shares compounds with NR2E3 ag-1; TR-FRET PPARg-NCOR2 coregulator interaction, biochemical; inhibition, % at 3.98 µM; hit rate 45% among 360; AID 504787; in the data active = inhibition above about 20%;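 note: 0% = DMSO vehicle and 100% = wells without protein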
# Numbers without * were called inactive; · = no result shown. Sampled rows, rich in hits. Any-hit rate of the full collection: about 1.8%.
SMILES,NR2E3 ag-1,Jurkat NFkB inh,697 NFkB inh,Gli-Sufu block,NR2E3 ag-2,GalR3 antagonist,others
CCC1CCCCN1C(=O)CCCOc1ccccc1 (configuration not stated),3,-23,-71,14,-9,-2,
C=CCOc1cccc(C2C(C(=O)c3cc4ccccc4o3)=C(O)C(=O)N2c2cc(C)on2)c1 (configuration not stated),24*,-12,-10,-7,-5,-8,NR2E3 agonist cf=31*;PPARg-NCOR2 ag=33*
CCSc1cnn(-c2ccccc2)c(=O)c1SCC,21*,4,-37,3,-17,-2,NR2E3 agonist cf=4;PPARg-NCOR2 ag=0
CC(C)(C)c1cc(=O)n(-c2ccccc2)[nH]1,29*,·,·,24,7,-6,NR2E3 agonist cf=-4;PPARg-NCOR2 ag=1
Cc1cc(O)ccc1-c1cc(C(=O)NCc2ccc(F)cc2)[nH]n1,·,·,·,·,23,-7,
Cc1cc(N2C(=O)C(O)=C(C(=O)c3cc4ccccc4o3)C2c2ccc(Br)cc2)no1 (configuration not stated),24*,-34,-2,-7,-15,-6,NR2E3 agonist cf=25*;PPARg-NCOR2 ag=30*
CCc1nnc(NC(=O)c2sc3nc4cc(C)ccc4cc3c2N)s1,37*,-6,2,-5,-35,-4,NR2E3 agonist cf=-9;PPARg-NCOR2 ag=-5
c1ccc2c(c1)OCc1nccn1-2,·,·,·,·,·,-8,
CCC1(C)Cc2c(sc3nc(SC)[nH]c(=S)c23)CO1 (configuration not stated),22*,12,17,15,·,·,NR2E3 agonist cf=-5;PPARg-NCOR2 ag=48*
CCOC(=O)c1ccc(N2CSC3=C(C#N)C(c4cccs4)CC(=O)N3C2)cc1 (configuration not stated),27*,7,4,7,-11,·,NR2E3 agonist cf=-5;PPARg-NCOR2 ag=38*
CCC(=O)NC(c1ccccc1OC)c1ccc2cccnc2c1O (configuration not stated),2,30,-17,49,-18,·,
Cc1ccccc1CNc1ncnc2cc(Cl)ccc12,79*,1,1,31,6,-1,NR2E3 agonist cf=82*;PPARg-NCOR2 ag=82*
Cc1ccc2ccc[n+](Cc3ccccc3)c2c1,1,29,1,22,-25,-1,
Cc1onc(-c2ccccc2Cl)c1C(=O)Nc1nnc(-c2ccc(Br)cc2)s1,22*,-2,-9,-15,14,·,NR2E3 agonist cf=14;PPARg-NCOR2 ag=15
Cc1onc(-c2ccccc2)c1C(=O)NN=Cc1cc(Cl)cc(Cl)c1O,·,·,·,·,·,-5,
O=C(CSc1nc2ccccc2c(=O)n1Cc1ccccc1)NCc1ccco1,31*,7,-1,7,-11,-8,NR2E3 agonist cf=4;PPARg-NCOR2 ag=12
COc1ccc(CCNC(=O)CN2C(=O)NC3(CCOc4ccccc43)C2=O)cc1 (configuration not stated),·,14,11,-9,26,-1,
COc1cccc2c(=S)c(CCC(C)=O)c(C)[nH]c12,21*,·,·,3,-2,-2,NR2E3 agonist cf=6;PPARg-NCOR2 ag=-2
COc1ccccc1CC(=O)NNC(=O)c1ccco1,-2,6,13,-1,-1,-8,
COc1ccc(Cn2c(-c3ccc(OC)cc3)nc3c(c(=O)c4ccccc4n3C)c2=O)cc1,41*,6,16,·,·,·,NR2E3 agonist cf=29*;PPARg-NCOR2 ag=20*
Nc1c(Cl)ncnc1N/N=C/c1ccc2ccccc2n1,-7,·,·,66*,-48,-6,
CCC(CNc1cc(OC)cc2cccnc12)NC1CCCCC1 (configuration not stated),21*,·,·,13,-10,-9,NR2E3 agonist cf=-4;PPARg-NCOR2 ag=-6
COCc1[nH]nc2c1C(c1ccc(Br)cc1)N(c1ccc(OC)cc1)C2=O (configuration not stated),·,·,·,·,·,-3,
CC1CCN(c2c(NCc3ccc(C(=O)N4CCN(C5CCCCC5)CC4)cc3)c(=O)c2=O)CC1,8,10,10,5,-32,4,
CC12CCC3c4ccc(OCCCO)c([N+](=O)[O-])c4CCC3C1CCC2=O (configuration not stated),·,·,·,·,·,-8,
SMILES,NR2E3 ag-1,Jurkat NFkB inh,697 NFkB inh,Gli-Sufu block,NR2E3 ag-2,GalR3 antagonist,others
CCc1nn(C(C)C(=O)N2CCN(c3ccc(OC)cc3)CC2)c(=O)c2cc3occc3n12 (configuration not stated),-3,40,-37,-15,-26,0,
Cc1c(NC(=O)c2ncn[nH]2)cccc1-c1nc2ccccc2s1,20*,2,-15,-16,-13,-4,NR2E3 agonist cf=5;PPARg-NCOR2 ag=18
C[C@@H]1CN([C@H](C)CO)C(=O)c2c(c3ccccc3n2C)-c2ccccc2CO[C@@H]1CN(C)C(=O)CCN(C)C,·,·,·,·,·,-4,
CSc1nc(N)nc(SCC(=O)c2ccc(C)cc2)c1C#N,47*,-15,-48,-12,-21,-5,NR2E3 agonist cf=8;PPARg-NCOR2 ag=10
CC(C)C[C@H]1COc2cccc(N3CCCC3)c2S(=O)(=O)N1,·,·,·,·,·,-5,
CC(C)OC(=O)[C@@H](Cc1ccccc1)N[C@H](/C=C/c1ccccc1)[C@@H](O)Cc1ccccc1,·,·,·,·,·,2,
O=[N+]([O-])c1ccc(NC(c2ccccc2)c2ccc3cccnc3c2O)cc1 (configuration not stated),·,·,·,70*,-7,-2,
Cc1ccc(S(=O)(=O)NCC2CCN(C(=O)C(=O)c3cc4ccccc4o3)CC2)cc1,·,·,·,·,·,-4,
Nc1nc(F)nc2c1ncn2[C@@H]1O[C@H](CO)[C@@H](O)[C@@H]1O,3,8,4,-4,9,-2,
COC(=O)c1cc2ccsc2n1CC(=O)Nc1cc(C)cc(C)c1,36*,12,7,-2,-11,-3,NR2E3 agonist cf=19;PPARg-NCOR2 ag=20*
COc1cccc(NC(=S)Nc2cc(C)cc(C)n2)c1,31*,-71,-115,-64,-90,-2,NR2E3 agonist cf=30*;PPARg-NCOR2 ag=39*
COc1ccccc1CCn1cnc(-c2cccc(F)c2)c1CC(C)C,·,·,·,·,·,-8,
O=C(Cc1ccc(NC(=O)C2CCN(C(=O)C3CCCC3)CC2)cc1)Nc1cccc(C(=O)N2CCCC2)c1,·,·,·,·,·,-4,
Cc1ccc(C(C)NC(=O)COC(=O)C2=COCCO2)cc1C (configuration not stated),1,5,15,12,6,-7,
CCCOc1ccc(-c2nnc(-c3ccco3)o2)cc1,0,-73,-223,-97,-148,-7,
Cc1cc(N2C(=O)C(O)=C(C(=O)c3cc4ccccc4o3)C2c2cccc(Cl)c2)no1 (configuration not stated),22*,11,9,-15,21,-8,NR2E3 agonist cf=39*;PPARg-NCOR2 ag=45*
COCCNC(=S)N1C[C@H]2CON(C)[C@H]2C[C@H]1c1ccccc1Br,·,·,·,·,·,1,
Cc1cc(C)nc(NC(=S)Nc2cccc(F)c2)c1,21*,-35,-38,-24,-61,0,NR2E3 agonist cf=-4;PPARg-NCOR2 ag=34*
Cc1cc(C)c(C(=O)/C=C/c2ccc(C(C)C)cc2)c(=O)[nH]1,-4,26,25,-7,82*,-4,
CCOC(=O)c1c(-c2ccccc2)oc2ccc(OCC)cc12,0,-9,14,8,-10,-5,
